Converted amounts (≈) assume the structure as drawn. “And” between values parts separate entries of the source, which are not always exact repeats. Identical values can stand only once. Counter-ions that a name gives are not always drawn. Like-named read-outs stand apart in the source and are kept apart here. Blank lines part the entries; values can stand above or below the molecule they belong to.
What was measured:
[1] = tested on: A549 human lung cancer cell line; assay: Sulforhodamine B; assay type: cell-based; details: read-out: Growth inhibition, IC50
Procedure, shortened: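 SRB growth assay. A549 cells were grown in RPMI 1640 with 10% FBS, 2% penicillin/streptomycin and 1% amphotericin B, then seeded at 8,000 per well overnight. Cells were exposed 24, 48 or 72 h to graded test compound (0.5% DMSO final; reference drug alongside). Cells were fixed in cold 40% TCA for 1 h at 4°C and stained with 0.4% SRB for 30 min. Dye was solubilised in 10 mM Tris pH 10.5 and read at 492 nm. IC50 came from % inhibition dose-response curves.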

[2] = tested on: MRC-5 human lung fibroblast; assay: Sulforhodamine B; assay type: cell-based; details: for IC50: Homo sapiens, read-out: Growth inhibition, IC50
Procedure, shortened: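 SRB growth assay. MRC-5 fetal lung fibroblasts were grown in MEM with 10% FBS and 1% penicillin/streptomycin at 37°C, 5% CO2, then seeded at 8,000 per well overnight. Cells were exposed 24, 48 or 72 h to graded test compound (0.5% DMSO final). Cells were fixed in cold 40% TCA at 4°C, stained with 0.4% SRB, solubilised in 10 mM Tris pH 10.5 and read at 492 nm. IC50 came from % inhibition versus concentration curves.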

[3] = tested on: A549 cells; details: A549, 48 h treatment; ref 10 (Lee et al.); cited from earlier work
[4] = tested on: A549 cells; assay: Annexin V-FITC/PI staining, flow cytometry; assay type: cell-based, human; details: 72 h; for percentage of early apoptotic cells (Annexin V-FITC+ PI-): negative control 1.42 ± 0.47%; for population of late apoptotic or secondary necrotic cells (Annexin V-FITC+ PI+): negative control 1.80 ± 0.30%
Procedure, shortened: (§1)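 A549 cells in RPMI 1640 with 10% FBS, 37°C, 5% CO2. Test compound in DMSO, 0.5% DMSO final. Annexin: 2.4 × 10^5 cells/well adhered overnight, 72 h exposure, 1 × 10^5 cells stained with FITC-annexin V and PI, 10,000 events per replicate. JC-1: 72 h, 15 min dye, red aggregate (FL2-A) vs green monomer (FL1-A). Mean ± SEM; at least two runs in triplicate.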

[5] = Mitochondrial membrane potential assay; assay type: cell-based, human; details: human, A549 cells, Population of viable cells (P5 region, high Δψm), A549, 42 μM, untreated 91.42 ± 0.36%
Procedure, shortened: as §1

[6] = tested on: A549 cells; assay: Mitochondrial membrane potential assay; assay type: cell-based, human; details: A549, 14, 28, 42 μM, 72 h, dose-dependent
Procedure, shortened: as §1

[7] = tested on: A549 cells; assay: DNA fragmentation by TUNEL assay; assay type: cell-based, human; details: 72 h, negative control 4.27 ± 0.13%
[8] = tested on: A549 cells; assay: Cell cycle analysis; assay type: cell-based, human; details: 72 h; for percentage of cells at S phase: 0 μM 8.94 ± 0.23%
Procedure, shortened: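 After 72 h of test compound, adherent and floating A549 cells were pooled and fixed in 70% ethanol overnight. Cells were stained 30 min at room temperature with 50 μg/ml PI, 50 μg/ml RNase, 0.1% Triton X-100 and 1 mg/ml sodium citrate (final). DNA content was read by flow cytometry and modelled into sub-G1, G1, S and G2/M fractions. Runs were done at least twice in triplicate; one-way ANOVA/Tukey versus control.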

[9] = tested on: caspase-3 in A549 cells; assay: Caspase-3 activity; assay type: cell-based, human; details: A549, 12, 24, 48 h
[10] = tested on: caspase-8 in A549 cells; assay: Caspase-8 activity; assay type: cell-based, human; details: A549, 12, 24, 48 h; highest RLU at 14 μM at 24 h and 48 h
[11] = tested on: caspase-9 in A549 cells; assay: Caspase-9 activity; assay type: cell-based, human; details: A549, 12, 24, 48 h; highest RLU at 14 μM at 24 h and 48 h
[12] = tested on: A549 cells; assay: Phase contrast microscopy; assay type: cell-based, human; details: A549, 14, 28, 42 μM, 72 h
[13] = tested on: DNA topoisomerase I (Top 1); details: cited from earlier work
[14] = tested on: benign prostatic hyperplasia (BPH-1) epithelial cell line; details: BPH-1, 10 µM and 20 µM for 48 h; cited from earlier work
[15] = tested on: MDA-MB-435 breast cancer cells; details: MDA-MB-435, 5–50 µM for 24 h; cited from earlier work
[16] = tested on: HCT-116 human colon cancer cells; details: cited from earlier work
[17] = tested on: breast cancer xenografts; details: breast cancer xenografts in nude mice; ref 24 (Monteiro et al.); cited from earlier work
[18] = tested on: mice; details: cited from earlier work

IC50 ([1]; A549, 24 h): 2.85 ± 0.2 µM
IC50 ([1]; A549, 48 h): 0.22 ± 0.03 µM
IC50 ([1]; A549, 72 h): 0.02 ± 0.02 µM
Compound: COc1cccc2c1C(=O)c1c(O)c3c(c(O)c1C2=O)C[C@@](O)(C(=O)CO)C[C@@H]3O[C@H]1C[C@H](N)[C@H](O)[C@H](C)O1 [Doxorubicin, Doxorubicin hydrochloride, reference compound]
IC50 ([2]; MRC5, 24 h): 5.71 ± 0.55 µM
IC50 ([2]; MRC5, 48 h): 2.01 ± 0.04 µM
IC50 ([2]; MRC5, 72 h): 1.09 ± 0.1 µM
IC50 (cytotoxic effects on A549) [3]: 0.5 µg/mL

IC50 ([1]; A549, 24 h): 74.1 ± 1.98 µM
IC50 ([1]; A549, 48 h): 25.5 ± 0.3 µM
IC50 ([1]; A549, 72 h): 13.5 ± 0.82 µM
Compound: COc1cc(O)c(CC=C(C)C)c(O)c1C(=O)/C=C/c1ccc(O)cc1 [Xanthohumol, 2', 4, 4'-trihydroxy-3'-prenyl-6'-methoxychalcone]
IC50 ([2]; MRC5, 24 h): > 282 µM and > 100 µg/mL
IC50 ([2]; MRC5, 48 h): 149 ± 4.96 µM
IC50 ([2]; MRC5, 72 h): 94.4 ± 1.77 µM
Toxicity to normal cells (MRC-5) versus cancer cells (A549) ([2]; comparison of IC50 values on MRC-5 and A549, SRB assay): less toxic to normal cells compared to cancer cells
percentage of early apoptotic cells (Annexin V-FITC+ PI-) ([4]; A549, 14 μM): 2.72 ± 0.59%
population of late apoptotic or secondary necrotic cells (Annexin V-FITC+ PI+) ([4]; A549, 14 μM): 4.90 ± 0.85%
percentage of early apoptotic cells (Annexin V-FITC+ PI-) ([4]; A549, 28 μM): 26.08 ± 1.50%
population of late apoptotic or secondary necrotic cells (Annexin V-FITC+ PI+) ([4]; A549, 28 μM): 17.05 ± 3.12%
percentage of early apoptotic cells (Annexin V-FITC+ PI-) ([4]; A549, 42 μM): 34.42 ± 4.41%
population of late apoptotic or secondary necrotic cells (Annexin V-FITC+ PI+) ([4]; A549, 42 μM): 33.27 ± 3.55%
viability at 72 h, 42 µM [5]: 2.88 ± 0.62%
Effect on mitochondrial membrane potential (Δψm) [6]: significantly reduced
percentage of cells with DNA fragmentation ([7]; A549, 28 μM): 34.7 ± 0.30%
percentage of cells with DNA fragmentation ([7]; A549, 42 μM): 39.2 ± 0.15%
percentage of cells at S phase ([8]; A549, 14 μM): 12.34 ± 1.09%
percentage of cells at S phase ([8]; A549, 28 μM): 16.43 ± 1.52%
percentage of cells at S phase ([8]; A549, 42 μM): 46.95 ± 2.03%
Effect on sub G1 population ([8]; A549, increasing concentration): increased the percentage of cells arrested at sub G1 peak
Caspase-3 activity (RFU) [9]: RFU values increased as concentration and treatment time increased
Caspase-8 activity (RLU) [10]: significantly increased
Caspase-9 activity (RLU) [11]: significantly increased
Morphological changes [12]: atrophy, size shrinkage, decrease in cell number, and detachment of cells
IC50 (cytotoxic effects on A549) [3]: 4.3 µg/mL (≈ 12.1 µM)
Effect on DNA topoisomerase I (Top 1) activity [13]: inhibition of DNA topoisomerase I (Top 1) activity
Cell cycle effect [14]: S phase arrest
Cell cycle effect [15]: S phase arrest
Caspase activation [16]: Activation of all caspase-3, -8, and -9
In vivo antitumor effects on isolated tumors [17]: decrease in tumor-surrounding inflammatory cells and a large central necrosis
Organ function and homeostasis ([18]; feeding, ref 6 (Dorn et al.)): did not impair organ function and homeostasis
Hematological and biochemical blood analyses versus control group ([18]; oral administration, ref 25 (Vanhoecke et al.)): no difference in hematological and biochemical blood analyses
